Assay results from ChEMBL document CHEMBL4339252, “Prenylated Stilbenoids Affect Inflammation by Inhibiting the NF-κB/AP-1 Signaling Pathway and Cyclooxygenases and Lipoxygenase” (J Nat Prod, 2019).
The source made the active and inactive calls. No cut-off for these calls is given here.

Legend:
THP-1 [1] = assay: Cytotoxicity against human THP1 cells assessed as reduction in cell viability incubated for 24 hrs by WST1 dye based assay; details: THP-1, 24 h
Summary of the method: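 Undifferentiated THP-1 cells moved to serum-free medium at 5 × 10^5 cells/well. After 2 h, compounds in DMSO added at 0.125−20 μM and incubated 24 h. Viability read with WST-1 reagent. IC50 taken from four-parameter logistic fits of at least five-point curves, serial measurements in triplicate, means ± SE.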

THP-1 [2] = assay: Antiinflammatory activity in PMA-differentiated human THP1 cells assessed as inhibition of TNFalpha production at 1 uM pre-incubated for 1 hr before LPS-stimulation for 24 hrs by ELISA; assay type: functional, cell-based
Summary of the method: (§1)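 THP-1 monocytes grown in RPMI 1640 with 10% FBS and antibiotics at 37 °C, plated at 5 × 10^5 cells/well and differentiated to macrophages with phorbol myristate acetate. Pretreated 1 h with compound in DMSO, or DMSO vehicle. Then stimulated with E. coli 0111:B4 LPS (1 μg/mL); unstimulated controls got no LPS. Medium collected after 24 h, cytokine measured by ELISA. Triplicates, three or more independent experiments, means ± SE.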

THP-1 [3] = assay: Antiinflammatory activity in PMA-differentiated human THP1 cells assessed as inhibition of TNFalpha production at 0.1 uM pre-incubated for 1 hr before LPS-stimulation for 24 hrs by ELISA; assay type: functional, cell-based; summary of the method: as §1
THP-1 [4] = assay: Induction of IL-1beta production in PMA-differentiated human THP1 cells at 0.1 uM pre-incubated for 1 hr before LPS-stimulation for 24 hrs by ELISA; assay type: cell-based; details: thp-1, 24 h; summary of the method: as §1
THP-1 [5] = assay: Antiinflammatory activity in PMA-differentiated human THP1 cells assessed as inhibition of IL-1beta production at 1 uM pre-incubated for 1 hr before LPS-stimulation for 24 hrs by ELISA; assay type: functional, cell-based; summary of the method: as §1
Homo sapiens = organism: Homo sapiens; assay: Inhibition of LPS-stimulation dependent TLR4-induced NF-kappaB/AP-1 signaling cascade in human THP1-XBlue-MD2-CD14 cells at 1 uM pre-incubated for 1 hr before LPS-stimulation for 24 hrs by spectrophotometry
Summary of the method: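 THP-1-XBlue-MD2-CD14 reporter cells (5 × 10^5/well) pretreated 1 h with compound in DMSO, then stimulated with LPS (1 μg/mL) for 24 h. NF-κB/AP-1 activity read with Quanti-Blue reagent as OD at 655 nm and expressed against vehicle (100%). Five independent experiments in triplicate, means ± SE.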

[6] = molecular target: T1, Prostaglandin G/H synthase 1 (Ovis aries, UniProt P05979); assay: Inhibition of ram seminal vesicle COX1 assessed as reduction in PGE2 production using arachidonic acid substrate by ELISA
T1 sequence (P05979 whole entry): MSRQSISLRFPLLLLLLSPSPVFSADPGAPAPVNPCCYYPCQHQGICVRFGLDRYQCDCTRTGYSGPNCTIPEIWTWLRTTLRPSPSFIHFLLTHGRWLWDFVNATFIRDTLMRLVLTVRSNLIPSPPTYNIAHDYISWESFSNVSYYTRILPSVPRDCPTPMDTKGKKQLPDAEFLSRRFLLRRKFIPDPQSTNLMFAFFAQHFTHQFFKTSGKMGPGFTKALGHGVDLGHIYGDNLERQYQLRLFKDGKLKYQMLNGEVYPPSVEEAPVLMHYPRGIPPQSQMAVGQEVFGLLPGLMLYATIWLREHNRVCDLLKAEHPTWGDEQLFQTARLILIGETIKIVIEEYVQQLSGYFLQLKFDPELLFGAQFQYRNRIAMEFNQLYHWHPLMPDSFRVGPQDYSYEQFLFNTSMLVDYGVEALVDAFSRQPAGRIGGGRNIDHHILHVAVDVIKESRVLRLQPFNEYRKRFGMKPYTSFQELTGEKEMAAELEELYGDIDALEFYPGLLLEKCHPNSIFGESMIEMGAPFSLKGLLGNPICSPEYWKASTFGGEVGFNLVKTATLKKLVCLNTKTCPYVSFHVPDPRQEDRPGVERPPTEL

[7] = molecular target: T2, Prostaglandin G/H synthase 2 (Homo sapiens, UniProt P35354); assay: Inhibition of human recombinant COX2 assessed as reduction in PGE2 production using arachidonic acid substrate by ELISA
T2 sequence (P35354 whole entry): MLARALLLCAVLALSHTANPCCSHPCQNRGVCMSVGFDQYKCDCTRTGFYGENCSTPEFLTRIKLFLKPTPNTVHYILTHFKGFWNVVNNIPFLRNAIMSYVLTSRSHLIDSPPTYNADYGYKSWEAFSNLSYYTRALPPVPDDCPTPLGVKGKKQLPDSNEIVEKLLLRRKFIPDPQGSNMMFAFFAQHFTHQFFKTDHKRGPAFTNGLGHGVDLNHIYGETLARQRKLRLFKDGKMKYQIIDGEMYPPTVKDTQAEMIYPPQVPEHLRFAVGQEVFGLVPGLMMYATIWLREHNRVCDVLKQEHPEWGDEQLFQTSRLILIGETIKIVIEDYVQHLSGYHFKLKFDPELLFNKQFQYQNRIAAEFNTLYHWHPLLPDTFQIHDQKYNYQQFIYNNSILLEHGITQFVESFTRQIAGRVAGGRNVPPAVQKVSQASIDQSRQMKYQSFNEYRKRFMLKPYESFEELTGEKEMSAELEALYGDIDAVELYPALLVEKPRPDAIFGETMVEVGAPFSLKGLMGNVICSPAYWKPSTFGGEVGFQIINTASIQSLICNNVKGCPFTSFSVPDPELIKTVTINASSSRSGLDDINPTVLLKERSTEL

[8] = molecular target: T3, Polyunsaturated fatty acid 5-lipoxygenase (Homo sapiens, UniProt P09917); assay: Inhibition of human recombinant 5-LOX assessed as reduction in leukotriene B4 synthesis using arachidonic acid substrate by ELISA
T3 sequence (P09917 whole entry): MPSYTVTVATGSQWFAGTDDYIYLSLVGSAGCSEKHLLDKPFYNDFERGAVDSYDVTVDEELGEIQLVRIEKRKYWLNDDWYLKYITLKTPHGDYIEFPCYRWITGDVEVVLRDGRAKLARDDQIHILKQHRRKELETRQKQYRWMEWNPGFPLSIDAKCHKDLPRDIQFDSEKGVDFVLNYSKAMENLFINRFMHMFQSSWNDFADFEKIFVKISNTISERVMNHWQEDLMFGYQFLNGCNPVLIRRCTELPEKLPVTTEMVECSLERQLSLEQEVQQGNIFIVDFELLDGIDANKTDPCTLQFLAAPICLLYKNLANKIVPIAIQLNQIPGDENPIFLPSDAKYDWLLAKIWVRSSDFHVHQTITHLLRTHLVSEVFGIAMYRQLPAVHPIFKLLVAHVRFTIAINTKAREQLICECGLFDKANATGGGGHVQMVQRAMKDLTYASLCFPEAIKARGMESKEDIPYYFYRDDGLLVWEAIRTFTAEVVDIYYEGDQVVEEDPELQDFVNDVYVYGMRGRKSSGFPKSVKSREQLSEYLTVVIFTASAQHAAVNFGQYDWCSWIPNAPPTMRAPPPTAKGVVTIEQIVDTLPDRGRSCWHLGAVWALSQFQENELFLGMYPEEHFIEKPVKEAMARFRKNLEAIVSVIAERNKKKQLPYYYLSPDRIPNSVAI

[9] = molecular target: T4, NF-kappa-B inhibitor alpha (Homo sapiens) (UniProt P25963); assay: Inhibition of IkappaBalpha degradation in LPS-stimulated human THP1-XBlue-MD2-CD14 cells at 1 uM pre-incubated for 1 hr before LPS-stimulation for 30 mins by Western blot analysis
T4 sequence (whole entry): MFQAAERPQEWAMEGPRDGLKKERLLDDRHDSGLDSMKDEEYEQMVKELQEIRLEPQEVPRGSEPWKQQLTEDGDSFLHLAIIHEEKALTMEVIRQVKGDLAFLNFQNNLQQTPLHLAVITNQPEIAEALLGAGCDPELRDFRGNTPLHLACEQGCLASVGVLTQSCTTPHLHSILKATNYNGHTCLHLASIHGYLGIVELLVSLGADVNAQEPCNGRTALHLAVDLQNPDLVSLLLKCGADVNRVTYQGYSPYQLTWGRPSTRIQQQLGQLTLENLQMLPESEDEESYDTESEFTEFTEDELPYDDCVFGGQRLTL
Summary of the method: (§2)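 THP-1-XBlue-MD2-CD14 cells pretreated with compound (1 μM), then LPS (1 μg/mL) added 1 h later. Lysates taken 30 min after LPS. 9 μg protein run on 12% PAGE, blotted to PVDF, blocked in 5% BSA. Probed for IκB-α, total and phospho p38, ERK1/2 and JNK, with β-actin as reference. ECL chemiluminescence; three independent experiments.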

[10] = molecular target: Mitogen-activated protein kinase; ERK1/ERK2 (Homo sapiens) (UniProt P27361+P28482); assay: Inhibition of ERK1/2 phosphorylation in LPS-stimulated human THP1-XBlue-MD2-CD14 cells at 1 uM pre-incubated for 1 hr before LPS-stimulation for 30 mins by Western blot analysis; summary of the method: as §2
[11] = molecular target: MAP kinase p38 (Homo sapiens) (UniProt O15264+Q15759+Q16539+P53778); assay: Inhibition of p38 phosphorylation in LPS-stimulated human THP1-XBlue-MD2-CD14 cells at 1 uM pre-incubated for 1 hr before LPS-stimulation for 30 mins by Western blot analysis; summary of the method: as §2
[12] = molecular target: c-Jun N-terminal kinase, JNK (Homo sapiens) (UniProt P45983+P53779+P45984); assay: Inhibition of JNK phosphorylation in LPS-stimulated human THP1-XBlue-MD2-CD14 cells at 1 uM pre-incubated for 1 hr before LPS-stimulation for 30 mins by Western blot analysis; summary of the method: as §2
THP-1 [13] = assay: Induction of TNFalpha production in PMA-differentiated human THP1 cells at 1 uM pre-incubated for 1 hr before LPS-stimulation for 24 hrs by ELISA; assay type: cell-based; details: thp-1, 24 h; summary of the method: as §1
THP-1 [14] = assay: Induction of IL-1beta production in PMA-differentiated human THP1 cells at 1 uM pre-incubated for 1 hr before LPS-stimulation for 24 hrs by ELISA; assay type: cell-based; details: thp-1, 24 h; summary of the method: as §1
[15] = Selectivity index, ratio of IC50 for inhibition of ram seminal vesicle COX1 to IC50 for inhibition of human recombinant COX2

Mitogen-activated protein kinase; ERK1/ERK2 (Homo sapiens), sequence (P27361 whole entry, looked up): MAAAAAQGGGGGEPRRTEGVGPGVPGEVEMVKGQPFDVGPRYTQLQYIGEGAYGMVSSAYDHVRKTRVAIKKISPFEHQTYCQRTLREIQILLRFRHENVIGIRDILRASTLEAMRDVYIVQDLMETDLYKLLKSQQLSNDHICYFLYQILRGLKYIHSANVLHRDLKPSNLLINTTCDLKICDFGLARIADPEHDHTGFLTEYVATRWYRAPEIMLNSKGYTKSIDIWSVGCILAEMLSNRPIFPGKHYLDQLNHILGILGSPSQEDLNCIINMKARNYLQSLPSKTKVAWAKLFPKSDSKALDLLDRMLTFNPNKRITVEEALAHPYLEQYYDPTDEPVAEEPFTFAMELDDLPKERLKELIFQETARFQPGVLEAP
Mitogen-activated protein kinase; ERK1/ERK2 (Homo sapiens), sequence (P28482 whole entry, looked up): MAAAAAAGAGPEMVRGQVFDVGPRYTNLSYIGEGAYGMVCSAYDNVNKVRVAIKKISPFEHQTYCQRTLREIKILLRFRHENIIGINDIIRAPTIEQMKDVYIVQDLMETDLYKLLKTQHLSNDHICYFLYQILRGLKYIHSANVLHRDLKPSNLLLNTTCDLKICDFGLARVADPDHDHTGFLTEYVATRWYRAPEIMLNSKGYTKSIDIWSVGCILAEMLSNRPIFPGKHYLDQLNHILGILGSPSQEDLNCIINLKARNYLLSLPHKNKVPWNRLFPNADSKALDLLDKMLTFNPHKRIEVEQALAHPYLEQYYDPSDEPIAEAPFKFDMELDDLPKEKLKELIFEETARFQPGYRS

SMILES	inhibition (Homo sapiens)	IC50 [6] [nM]	IC50 [7] [µM]	IC50 ([8]; read-out: IC50) [nM]	Ratio IC50 [15]	IC50 (THP-1 [1]) [µM]	inhibition (THP-1 [2])	inhibition (THP-1 [5])	other results
COc1ccc(/C=C/c2c(CC=C(C)C)c(O)cc3c2CC(O)C(C)(C)O3)cc1 (stereo not given)	–	–	–	–	–	1.8	inactive	–	inhibition (THP-1 [3]): Active; Activity (THP-1 [4]): Toxic
COc1cc(/C=C/c2ccc(OC)c(CC=C(C)C)c2)cc(OC)c1	–	–	–	–	–	> 10	Active	Active	–
COc1cc(/C=C\c2ccc(OC)c(CC=C(C)C)c2)cc(OC)c1	Active	–	–	–	–	> 10	Active	Active	–
CC(C)=CCc1c(O)cc2c(c1/C=C\c1ccc(O)cc1)CCC(C)(C)O2	–	–	–	–	–	4.9	Active	–	–
CC1(C)C=Cc2c(O)cc(/C=C/c3ccc(O)cc3)cc2O1 [ARAHYPIN-5]	Active	13300	> 20	2400	–	> 10	Active	inactive	inhibition [9]: Active; inhibition [10]: inactive; inhibition [11]: inactive; inhibition [12]: inactive
CC(C)=CCc1c(O)cc(/C=C/c2ccc(O)cc2O)cc1O	–	–	–	–	–	> 10	inactive	–	Activity (THP-1 [13]): Toxic; Activity (THP-1 [14]): Toxic
COc1ccc(/C=C/c2c(CC=C(C)C)c(O)cc3c2CCC(C)(C)O3)cc1O	–	12600	35.5	–	0.36	3.3	Active	–	IC50 [8]: Not Active

Now from value to compound, other results behind:

inhibition (Homo sapiens)	IC50 [6] [nM]	IC50 [7] [µM]	IC50 ([8]; read-out: IC50) [nM]	Ratio IC50 [15]	SMILES	IC50 (THP-1 [1]) [µM]	inhibition (THP-1 [2])	inhibition (THP-1 [5])	other results
Active	–	–	–	–	C[C@]12C=CC(=O)C=C1CC[C@@H]1[C@@H]2C(=O)C[C@@]2(C)[C@H]1CC[C@]2(O)C(=O)CO	–	–	–	–
–	900	14.7	900	0.06	COc1ccc(/C=C/c2c(CC=C(C)C)c(O)cc(O)c2CC=C(C)C)cc1O	3.9	Active	–	–
Active	–	–	–	–	C=CC(C)(C)c1cc(/C=C/c2cc(OC)cc(OC)c2)ccc1OC	> 10	Active	inactive	–
Active	800	4.7	1100	0.17	COc1ccc(/C=C/c2c(CC=C(C)C)c(O)cc(O)c2CC=C(C)C)cc1	2.7	Active	–	–
Active	400	5.7	900	0.07	CC(C)=CCc1c(O)cc(O)c(CC=C(C)C)c1/C=C/c1ccc(O)cc1	12.8	Active	Active	–
